Data as given in PubChem BioAssay.
Inconclusive results are not listed.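 How the source made its calls, unless noted: active means viability at or below 27.92% in each of two runs, the all-compound median minus 4 SD; inconclusive means no clear call, values can overlap the other calls; inactive means the rest.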

How the values were obtained:
[1] = OD615 S. cerevisiae growth inhibition, permissive medium, pilot counter-assay, permissive growth control for S. cerevisiae lifespan shortening project (AID 705;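 active means growth inhibition above 25% in both replicates, a cutoff set 3 SD above the mean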); conditions: OD615, 24 h, at 10 µM, stronger effect = higher value
In short: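 Material: engineered DeaD yeast; compound dosing: one dose 10 µM, DMSO 0.25% final; measure: yeast growth inhibition indicated by reduced 24 h OD615; detection: OD615 turbidity read; incubation: cells pre-grown 4 h, then 24 h compound exposure, 30 °C humidified; medium: permissive synthetic complete medium with raffinose and galactose carbon sources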

[2] = Restrictive medium S. cerevisiae growth inhibition, OD615, pilot screen of yeast lifespan reduction project, restrictive growth control (AID 706;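 active means growth inhibition above a set limit, 3 SD over mean compound inhibition, in both replicates, cut at about 43% in these data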;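 further: modified DeaD lifespan yeast strain shifted to restrictive glucose medium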); conditions: OD615, 48 h, at 10 µM, stronger effect = higher value
In short: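 material = engineered S. cerevisiae DeaD strain | medium = glucose-based CSMM-D restrictive medium | times = 4 h pre-incubation, 48 h exposure at 30 °C | technique = OD615 absorbance reading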

[3] = viability gain of MRP-1-high H69AR cells under doxorubicin, pilot screen, MRP-1 activator project, CellTiter-Glo, duplicate (AID 807;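 active means viability increase at or above a cutoff of the median across tested compounds plus 3 SD, cut at about 8.5% in these data, passing the limit was not always enough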;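 further: compound pretreatment 18-22 h then 72 h combined with doxorubicin; 0% = doxorubicin alone and 100% = vehicle without doxorubicin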); conditions: H69AR viability with doxorubicin, CellTiter-Glo luminescence; at 10 µM; stronger effect = higher value
[4] = growth suppression of beta-catenin knockout HCT116, pilot screen, human colon tumor cells (AID 823;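 active means cell viability at or below a set limit in both duplicate runs, the limit being the all-compound median minus 4 SD, cut at about 23% in these data, passing the limit was not always enough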;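 further: 0% = wells killed by 20 µM Hyamine and 100% = untreated DMSO cell wells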); conditions: CellTiter-Glo, 60 h, at 10 µM, stronger effect = lower value
[5] = growth suppression of PTEN-deleted HCT116, pilot screen, cell-based, HCT116 clonal line, CellTiter-Glo (AID 824); conditions: 60 h, at 10 µM, stronger effect = lower value;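 further: 0% = 20 µM Hyamine control and 100% = vehicle cell control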
[6] = inhibitors of the yeast RAM network, pilot screen, dse1pr::URA3 reporter, 5-FOA selection (AID 869;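 active means inhibition over a set limit, the all-compound mean plus 3 SD, in both replicate runs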;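 further: 0% = DMSO wells with no growth and 100% = 10 µM 1-NA-PP1 with full growth; RAM network block rescues cells from 5-FOA so hits raise OD615 growth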); conditions: S. cerevisiae dse1pr::URA3 5-FOA growth, OD615, 2 d; at 10 µM; stronger effect = higher value; strain carries analog-sensitive mutant Cbk1 kinase
[7] = RAM signaling pathway blockade in yeast – S. cerevisiae, Pdr1DBD-CYC8 efflux-inhibited sensitized strain, primary screen (AID 1298;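 active means RAM network inhibition above 8.4% in each of two replicates, 3 SD over the compound average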;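 further: 0% = DMSO untreated cells without growth and 100% = 10 µM 1-NA-PP1 full growth; higher means more yeast growth rescued from 5-FOA killing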); conditions: S. cerevisiae cbk1-as DSE1-URA3 strain, 5-FOA growth OD615, 2 d; at 50 µM; stronger effect = higher value

CC(C)Sc1nnc(NC(=O)C2CC2)s1
inactive: growth inhibition [1] -12.6% | growth inhibition [2] -3.5% | viability increase [3] -0.09% | viability [4] 98.1% | viability [5] 102% | inhibition [6] 1.93% | RAM network inhibition [7] 3.62%

CC1=C(C(=O)N(C)C)C(c2cccc(Cl)c2)NC(=O)N1 (stereo unspecified)
inactive: growth inhibition [1] -2.44% | growth inhibition [2] -14.6% | viability increase [3] 0.18% | viability [4] 99.1% | viability [5] 94.9% | inhibition [6] 2.12% | RAM network inhibition [7] 2.17%

COc1ccc(-c2nc(CSCC(=O)N3CCC(C(N)=O)CC3)c(C)o2)cc1OC
inactive: growth inhibition [1] -2.87% | growth inhibition [2] 9.12% | viability increase [3] -0.52% | viability [4] 106% | viability [5] 98.3% | inhibition [6] 0.78% | RAM network inhibition [7] -0.72%

O=C(NCCn1ccc2ccccc21)C1CCCCC1
inactive: growth inhibition [1] -13.3% | growth inhibition [2] -15.1% | viability increase [3] -0.84% | viability [4] 87.7% | viability [5] 87.2% | inhibition [6] 2.12% | RAM network inhibition [7] 2.92%

COc1cc(C(=O)NCC(c2cccnc2)N2CCN(c3ccccc3)CC2)cc(OC)c1OC (stereo unspecified)
inactive: growth inhibition [1] -6.31% | growth inhibition [2] -10.5% | viability increase [3] -4.26% | viability [4] 98.4% | viability [5] 92.5% | inhibition [6] 2.09% | RAM network inhibition [7] 2.64%

N#Cc1cccc(NC(=O)CC2CCCCC2)c1
inactive: growth inhibition [1] -1.48% | growth inhibition [2] 11.6% | viability increase [3] -0.95% | viability [4] 95% | viability [5] 86.8% | inhibition [6] 0.645% | RAM network inhibition [7] 2.76%

Cc1c2cnn(-c3ccccc3)c(=O)c2c(C)n1CCCC(=O)N1CCN(C)CC1
inactive: growth inhibition [1] -6.96% | growth inhibition [2] -7.72% | viability increase [3] -1.33% | viability [4] 104% | viability [5] 96.2% | inhibition [6] 1.86% | RAM network inhibition [7] 3.19%

CC1Cc2ccccc2N1C(=O)C1CCCN(S(=O)(=O)c2cccc3cccnc23)C1 (stereo unspecified)
inactive: growth inhibition [1] -6.46% | growth inhibition [2] -11% | viability increase [3] -5.48% | viability [4] 67.9% | viability [5] 62.2% | inhibition [6] 2.08% | RAM network inhibition [7] 7.93%

COc1ccccc1NC(=O)c1c(NC(=O)c2ccco2)sc2c1CCC2
inactive: growth inhibition [1] -9.49% | growth inhibition [2] -18.1% | viability increase [3] -2.92% | viability [4] 80.2% | viability [5] 72% | inhibition [6] 2.31% | RAM network inhibition [7] 2.6%

CCCOC(=O)C1=C(C)NC2=C(C(=O)CC(C)(C)C2)C1c1ccc(N(C)C)cc1 (stereo unspecified)
inactive: growth inhibition [1] -2.65% | growth inhibition [2] 0.07% | viability increase [3] -2.59% | viability [4] 90.8% | viability [5] 80.9% | inhibition [6] -0.505% | RAM network inhibition [7] 6.21%

CCCc1ccc(OCC(O)CN2CCN(c3ccccc3)CC2)cc1 (stereo unspecified)
inactive: growth inhibition [1] 4.55% | growth inhibition [2] 3.57% | viability increase [3] -0.47% | viability [4] 83% | viability [5] 81.6% | inhibition [6] 0.325% | RAM network inhibition [7] 1.55%

COC(=O)c1c(N)sc(C(C)=O)c1C
inactive: growth inhibition [1] -7.62% | growth inhibition [2] -6.67% | viability increase [3] -2.35% | viability [4] 98.4% | viability [5] 94.8% | inhibition [6] 1.72% | RAM network inhibition [7] 5.34%

COc1ccc(Cn2nnc3c(=O)[nH]c(C(=O)NCCc4ccc(F)cc4)nc32)cc1OC
inactive: growth inhibition [1] -3.32% | growth inhibition [2] -2.82% | viability increase [3] -0.55% | viability [4] 114% | viability [5] 100% | inhibition [6] 2.69% | RAM network inhibition [7] 0.97%

O=C(Nc1ccccc1)c1ccccc1O
inactive: growth inhibition [1] 1.28% | growth inhibition [2] 13.7% | viability increase [3] -1.14% | viability [4] 92.2% | viability [5] 83.2% | inhibition [6] -0.42% | RAM network inhibition [7] -1.46%

CCOC(=O)c1c(NC(C)=O)no[n+]1[O-]
inactive: growth inhibition [1] -14.2% | growth inhibition [2] -12.3% | viability increase [3] -2.24% | viability [4] 104% | viability [5] 97.1% | inhibition [6] 0.795% | RAM network inhibition [7] 5.03%

COc1ccc(-c2nc(CNS(=O)(=O)c3cc(OC)ccc3OC)cs2)cc1
inactive: growth inhibition [1] 2.43% | growth inhibition [2] 5.36% | viability increase [3] -1.76% | viability [4] 92% | viability [5] 89.7% | inhibition [6] 0.53% | RAM network inhibition [7] 5.82%

Cc1ccnc(N2C(=O)c3ccccc3C2Nc2ccc3c(c2)OCCO3)c1 (stereo unspecified)
inactive: growth inhibition [1] -12.4% | growth inhibition [2] 3.42% | viability increase [3] 1.16% | viability [4] 99.7% | viability [5] 90.1% | inhibition [6] 0.135% | RAM network inhibition [7] 3.93%

CCCc1ccc(Oc2cn[nH]c2-c2ccc(O)cc2O)cc1
inactive: growth inhibition [1] -16.3% | growth inhibition [2] -10.3% | viability increase [3] -3.5% | viability [4] 82.4% | viability [5] 78.7% | inhibition [6] 0.7% | RAM network inhibition [7] 2.88%
